Active and inactive are the calls of the source.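 Rule for the calls, unless noted: active = fluorescence slope after compound addition differing from the mean of all screened samples at 99.7% confidence, in either direction; inactive = the rest.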

For orientation: inhibition means the change of the read-out against control, counted positive when it falls.

A short description of experiment [1]: inhibitors of TNFa-induced NFkB p65 translocation, primary screen, imaging, HUVEC, MLSMR starter and 10KST1 sets (AID 438;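 active = inhibition above 20% together with a positive visual image hit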;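 note: compound added about 3h40 before a 20 min TNFalpha stimulation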;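 for inhibition: signal is the nuclear over cytoplasmic p65 intensity ratio per well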). The following applies: HUVEC TNFa-induced p65 nuclear translocation; cell count: measured here: nuclei count (cytotoxicity indicator), at 2.08 µM unless noted; inhibition: at 2 µM, stronger effect = higher value unless noted.
Experiment [2] in a line: endothelial E-selectin expression blockers – imaging, HUVEC, immunofluorescence, MLSMR starter and 10KST1 sets, primary screen (AID 487;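 active = visually confirmed hit in the image check and inhibition above 20%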;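 for inhibition: signal is fraction of cell area covered by stained E-selectin grains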;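 for nuclei count: 100% = median nuclei count of all wells on the same plate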). The following applies: HUVEC TNFalpha-induced E-selectin immunofluorescence imaging, at 2 µM; inhibition: stronger effect = higher value; nuclei count: measured here: cell number, toxicity.
A short description of experiment [3]: Primary imaging screen for DUSP6 inhibitors that restore phospho-Erk in transfected HeLa cells, chemical complementation (AID 609;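 active = compounds giving at least 50% inhibition in the cell-based MKP-3 phosphatase rescue imaging test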;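 for inhibition: phospho-Erk level distribution per well compared with pooled transfected vehicle control wells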). The note with it: HeLa MKP-3 transfected, phospho-Erk imaging KS statistic, at 10 µM.
Experiment [4] has as its target Dual specificity protein phosphatase 6 (Homo sapiens) (UniProt Q16828). Described as above. The following applies: HeLa MKP-3 transfected, phospho-Erk imaging KS statistic, at 10 µM, stronger effect = higher value.
The target of experiment [5] is Voltage-gated potassium channel subunit beta-2 (Rattus norvegicus) (UniProt P62483). The experiment is described as follows: inhibitors of rat Kvbeta2 reductase activity – biochemical, NADPH fluorescence, primary screen (AID 622;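 active = fluorescence slope higher than the sample average by over 3 SD, cut at about -0.22 in these data, passing the limit was not always enough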;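 note: slope of raw intensity against log time taken from 70 to 1610 s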). The note with it: recombinant KvBeta, 4-cyanobenzaldehyde reduction, at 10 µM, stronger effect = higher value.
Experiment [6] has the same target. The experiment is described as follows: enhancers of rat Kvbeta2 NADPH turnover – biochemical, NADPH fluorescence, primary screen (AID 623;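 active = NADPH fluorescence slope more negative than the mean of all samples by about 3 SD, 99.7% confidence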;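 note: fluorescence intensity change per second fitted from 20 to 320 s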). The following applies: Recombinant KvBeta, NADPH fluorescence decrease slope, 10 min; at 10 µM; stronger effect = lower value.
Experiment [7] addresses Alpha-2C adrenergic receptor (Homo sapiens) (UniProt P18825). The experiment is described as follows: compounds altering alpha2C-coupled GIRK flux – cell-based, HEK293 alpha2C/GIRK1/2, thallium flux, primary screen (AID 624).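 Note: slope of fluorescence ratio to pre-addition baseline per second over 15 to 24 s.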 The note with it: thallium flux BTC fluorescence, at 10 µM, actives lie on both sides.
A short description of experiment [8]: inhibitors of larval lipid processing in zebrafish, primary screen, whole organism, PED6 fluorescence, gall bladder and intestine (AID 686;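 active = a full or partial loss of lipid-probe fluorescence in the fish gall bladder, intestine or both, judged by eye; inactive = no fluorescence loss, or compound toxic to the fish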;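 note: larvae 5 to 7 days old with five fish per well; signal comes from phospholipase A2 cleavage of quenched PED6 carried via bile; overnight exposure to compound and PED6 before scoring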). The following applies: Zebrafish larvae PED6 lipid processing, fluorescence scoring. In outline:
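system = live zebrafish larvae aged 5-7 days, whole organism | probe or stimulus = ingested quenched lipid PED6 at 100 nM | doses = 20 µM single dose | timing = overnight exposure | detection = fluorescence microscopy with visual scoring of gall bladder and intestine | read-out = visual per-well fluorescence inhibition score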

Experiment [9] can be described thus: loss of swimming-algae plug formation – whole organism, Chlamydomonas reinhardtii, WT vs cilia-less mutant, absorbance, 96-well, primary screen (AID 463189;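 active = inhibition at or above 50% relative to wild type and mutant plate controls; inactive = inhibition below 50%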;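 note: 0% = wild type cc124 cells in DMSO and 100% = ciliumless bld1 mutant cells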). The following applies: Chlamydomonas reinhardtii gravitaxis, OD600 absorbance, 2 days; at 10 µM; stronger effect = higher value.
Setting [10] is: measured here: cell density z-score.
Setting [11] is: measured here: nuclear c-Myc green intensity z-score.
The mark [12] stands for this setting: measured here: nuclear pErk red intensity z-score, stronger effect = higher value.

Dual specificity protein phosphatase 6 (Homo sapiens), sequence (Q16828 whole entry, looked up): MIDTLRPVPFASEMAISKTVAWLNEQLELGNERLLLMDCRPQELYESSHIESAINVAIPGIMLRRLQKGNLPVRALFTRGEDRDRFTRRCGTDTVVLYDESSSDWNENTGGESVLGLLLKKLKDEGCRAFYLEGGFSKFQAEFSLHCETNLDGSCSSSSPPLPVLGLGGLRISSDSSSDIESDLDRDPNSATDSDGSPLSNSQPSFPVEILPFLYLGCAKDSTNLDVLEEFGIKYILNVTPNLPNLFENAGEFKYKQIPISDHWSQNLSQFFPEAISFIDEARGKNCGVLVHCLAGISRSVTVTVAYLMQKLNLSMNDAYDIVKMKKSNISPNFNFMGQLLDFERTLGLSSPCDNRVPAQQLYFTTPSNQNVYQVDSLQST
Alpha-2C adrenergic receptor (Homo sapiens), sequence (P18825 whole entry, looked up): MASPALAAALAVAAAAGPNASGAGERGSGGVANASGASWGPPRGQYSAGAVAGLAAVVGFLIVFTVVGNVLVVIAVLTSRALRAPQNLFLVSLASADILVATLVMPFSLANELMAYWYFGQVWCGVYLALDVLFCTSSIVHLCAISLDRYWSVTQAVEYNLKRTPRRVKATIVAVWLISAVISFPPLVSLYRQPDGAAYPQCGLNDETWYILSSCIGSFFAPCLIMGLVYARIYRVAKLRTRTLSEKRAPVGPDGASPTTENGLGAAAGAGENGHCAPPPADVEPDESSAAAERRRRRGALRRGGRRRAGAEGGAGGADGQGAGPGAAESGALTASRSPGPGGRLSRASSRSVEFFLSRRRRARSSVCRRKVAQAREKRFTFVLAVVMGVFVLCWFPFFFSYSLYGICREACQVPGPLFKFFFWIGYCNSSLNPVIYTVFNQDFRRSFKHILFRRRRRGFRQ
Voltage-gated potassium channel subunit beta-2 (Rattus norvegicus), sequence (P62483 whole entry, looked up): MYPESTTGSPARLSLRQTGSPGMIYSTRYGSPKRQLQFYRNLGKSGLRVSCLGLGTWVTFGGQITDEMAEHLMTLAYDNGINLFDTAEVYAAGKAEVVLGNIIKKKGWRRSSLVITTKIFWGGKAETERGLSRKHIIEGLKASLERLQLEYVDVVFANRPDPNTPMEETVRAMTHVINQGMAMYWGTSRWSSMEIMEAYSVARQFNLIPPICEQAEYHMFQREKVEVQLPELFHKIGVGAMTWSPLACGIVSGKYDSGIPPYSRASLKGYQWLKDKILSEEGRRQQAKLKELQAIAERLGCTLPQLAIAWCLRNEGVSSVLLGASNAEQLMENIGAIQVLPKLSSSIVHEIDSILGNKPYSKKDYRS

Regarding `CC1(C)CC(=O)C(C=NCCN2CCN(C(=O)Cc3ccc(F)cc3)CC2)=C(O)C1`, the cell count in experiment [1] came out at 580. Further, the inhibition was 5.6% (inactive) in experiment [1], -57.7% (inactive) in experiment [2], 17.8% (inactive) in [4] and -8.15% (inactive) in experiment [9]. The nuclei count in experiment [2] amounted to 140%. Besides, the z-score is 0.866 in [3] (setting [10]), 1.58 in experiment [3] (setting [11]) and -0.927 in [3] (setting [12]). Also, the fluorescence slope in [5] is -0.481 (inactive). The NADPH fluorescence slope in experiment [6] was -3.6e-05 (inactive). The slope in experiment [7] is 0.00584 (inactive). For the same compound, the call in experiment [8] was inactive.
In experiment [1], `Cc1c(N=Cc2c(O)n(CCc3ccccc3)c(=O)[nH]c2=O)c(=O)n(-c2ccccc2)n1C` yielded a cell count of 613. The inhibition in experiment [1] was -20.6% (inactive); in experiment [2], -12.1% (inactive); in experiment [4], 14.4% (inactive); in [9], 41.8% (inactive). This compound showed a nuclei count in experiment [2] of 104%. Besides, the results for the z-score in [3] (setting [10]), in experiment [3] (setting [11]) and in [3] (setting [12]) were 1.02, -1.15 and -0.939, respectively. Moreover, the fluorescence slope in experiment [5] was -0.465 (inactive). Moreover, in experiment [6], the NADPH fluorescence slope was -1.6e-05 (inactive). The slope in experiment [7] was 0.00632 (inactive). Besides, the compound was classed as inactive in experiment [8].
Take `CCCCCCn1c(O)c(C=NCCN2CCCCC2)c(=O)[nH]c1=O`: in experiment [1], the cell count worked out at 667. Besides, the inhibition is -17.9% (inactive) in experiment [1], -47.5% (inactive) in experiment [2], 12.7% (inactive) in experiment [4] and 12.8% (inactive) in experiment [9]. Also, in experiment [2], the nuclei count was found to be 141%. Moreover, the values for the z-score in [3] (setting [10]), in [3] (setting [11]) and in experiment [3] (setting [12]) were 0.204, -1.24 and -1.39, respectively. Moreover, the fluorescence slope in [5] is -0.423 (inactive). In experiment [6], the NADPH fluorescence slope was -2.4e-06 (inactive). Also, the slope in [7] was 0.00602 (inactive). For the same compound, the result in experiment [8] was inactive.
In turn, `CCCCC1(CN2CCCC2=O)C(=O)NC(=O)NC1=O` displayed a cell count in experiment [1] of 325. The inhibition in experiment [1] is -24.8% (inactive); in experiment [2] it was -135% (inactive); in experiment [4], 3.5% (inactive); in [9], 32.8% (inactive). Moreover, the nuclei count in experiment [2] is 118%. Besides, the z-score in [3] (setting [10]) is 0.342; in experiment [3] (setting [11]), -1.01; in [3] (setting [12]) it was -1.02. For the same compound, the fluorescence slope in experiment [5] is -0.467 (inactive). Moreover, the NADPH fluorescence slope in experiment [6] was 1.5e-05 (inactive). The slope in [7] is 0.00649 (inactive). In [8], the result was inactive.
For the compound `CCC(=NCCOc1ccc(Cl)cc1)c1c(O)n(C)c(=O)n(C)c1=O`, the cell count in experiment [1] came out at 555. Further, the inhibition is -7.6% (inactive) in [1], -89.2% (inactive) in experiment [2], 13.2% (inactive) in experiment [4] and 19.1% (inactive) in experiment [9]. The compound also registered a nuclei count in experiment [2] of 99.1%. For the same compound, the z-score in experiment [3] (setting [10]) was 0.38; in experiment [3] (setting [11]), -2.81; in experiment [3] (setting [12]) it was 0.837. In addition, the fluorescence slope in [5] is -0.532 (inactive). Besides, in [6], the NADPH fluorescence slope is -0.00015 (inactive). Also, the slope in experiment [7] was 0.0044 (inactive). Besides, the compound was classed as inactive in experiment [8].
For the compound `CCN(CC)CCCC(C)N=C(c1ccccc1)c1c(O)n(C)c(=O)n(C)c1=O` (configuration not stated), in experiment [1], the cell count worked out at 617. In addition, the inhibition in experiment [1] was -1.4% (inactive); in experiment [2], -14.1% (inactive); in experiment [4] it was -1.12% (inactive); in [9], 8.34% (inactive). For the same compound, the nuclei count in experiment [2] was found to be 134%. Besides, the results for the z-score in [3] (setting [10]), in experiment [3] (setting [11]) and in experiment [3] (setting [12]) were 0.00172, -0.468 and 1.57, respectively. For the same compound, the fluorescence slope in experiment [5] was -0.507 (inactive). Besides, the NADPH fluorescence slope in [6] is -7.1e-05 (inactive). In addition, the slope in [7] was 0.00446 (inactive). The outcome in experiment [8] was inactive.
In experiment [1], `O=C1C2CCN(CC2)[C@@H]1Cc1ccc2ccccc2c1O` yielded a cell count of 542. Moreover, the inhibition in [1] was -18.4% (inactive); in experiment [2], -159% (inactive); in [4] it was 9.91% (inactive); in experiment [9] it was 9.49% (inactive). This compound also returned a nuclei count in [2] of 135%. The z-score is 0.277 in [3] (setting [10]), -1 in experiment [3] (setting [11]) and -0.726 in experiment [3] (setting [12]). Further, the fluorescence slope in experiment [5] was -0.498 (inactive). In addition, the NADPH fluorescence slope in [6] was -6.4e-05 (inactive). Also, the slope in experiment [7] was 0.00747 (inactive). Further, the compound was called inactive in experiment [8].
`CCOc1ccc(Cc2c(O)[nH]c(=O)[nH]c2=O)cc1` had a cell count in experiment [1] of 618. The inhibition is -8.4% (inactive) in experiment [1], -94.6% (inactive) in [2], 3.56% (inactive) in experiment [4] and 18.5% (inactive) in experiment [9]. The compound further showed a nuclei count in [2] of 180%. Also, the z-score in experiment [3] (setting [10]) is -2.58; in [3] (setting [11]) it was 1.33; in [3] (setting [12]), 1.61. For the same compound, the fluorescence slope in experiment [5] is -0.34 (inactive). For the same compound, the NADPH fluorescence slope in [6] is -3.4e-06 (inactive). Moreover, the slope in experiment [7] was 0.00464 (inactive). Further, the result in [8] was inactive.
`O=c1[nH]c(O)c(C=NC2CCN(Cc3ccccc3)CC2)c(=O)[nH]1` had a cell count in [1] of 422. Further, the inhibition is 0.5% (inactive) in [1], -125% (inactive) in experiment [2], 4.25% (inactive) in experiment [4] and -1.61% (inactive) in experiment [9]. The compound also returned a nuclei count in [2] of 167%. Also, the figures for the z-score in experiment [3] (setting [10]), in experiment [3] (setting [11]) and in [3] (setting [12]) were 0.26, -1.34 and -0.141, respectively. Besides, in experiment [5], the fluorescence slope was -0.409 (inactive). Also, the NADPH fluorescence slope in [6] is -7.4e-05 (inactive). Also, in experiment [7], the slope was 0.00643 (inactive). In addition, in experiment [8], the result was inactive.
